Our source for the Activity and IC50 values is ChEMBL document CHEMBL4673261, “Saturated Hydroxy Fatty Acids Exhibit a Cell Growth Inhibitory Activity and Suppress the Cytokine-Induced β-Cell Apoptosis” (J Med Chem, 2020).

Molecules are shown by their SMILES. Calls of active or inactive are those of the source. The rule behind the calls is not given here.

The subject of one data set is U-87 MG. In words: Antiproliferative activity against human U-87 MG cells assessed as reduction in cell growth after 72 hrs by MTT assay. The data set is classed as functional, cell-based. The following applies: U-87MG ATCC. In short, it runs like this: (§1)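 Cells were switched after 24 h to medium containing compound, diluted from a 10 mM DMSO stock to a final 0.5% DMSO, with vehicle controls. Exposure was 72 h, then MTT (0.25 mg/mL final) for 3 h. Formazan was dissolved in DMSO and read at 570 nm minus 690 nm background. Triplicate wells were normalised to DMSO as 100%. IC50 came from dose-response curves over at least six experiments.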
On the technique in general: Tetrazolium dyes change colour on reduction, which living cells bring about.

Data set [1] has as its system SF-268. In words: Antiproliferative activity against human SF-268 cells assessed as reduction in cell growth after 72 hrs by MTT assay. The class given is functional, cell-based. The following applies: SF-268, 72 h. In short, it runs like this:
as §1

The test system of data set [2] is Caco-2. In words: Antiproliferative activity against human Caco2 cells assessed as reduction in cell growth after 72 hrs by MTT assay. The class given is functional, cell-based. As to conditions: Caco-2, 72 h. In short, it runs like this:
as §1

For data set [3], the system named is A549. In words: Antiproliferative activity against human A549 cells assessed as reduction in cell growth after 72 hrs by MTT assay. The data set is classed as functional, cell-based. The following applies: A549, 72 h. In short, it runs like this:
as §1

Data set [4] in a line: Toxicity in […] assessed as induction of apoptotic cell death at 1 to 10 uM measured after 1 hr by TUNEL assay. The data set is classed as cell-based. The following applies: ins1, 10 µM; dose 1-10 µM. In short, it runs like this: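 INS-1 cells (RPMI, 10% FCS, 10 mM HEPES, 1 mM pyruvate, 37 °C, 5% CO2) were grown to ~70% confluency. They were pretreated 1 h with 1 or 10 μM (final DMSO 0.10%), then given vehicle or IL-1β 20 ng/mL + IFNγ 200 ng/mL for 16 h. Cells were cytospun, PFA-fixed, permeabilised, TUNEL-stained and DAPI-counterstained. Result was % TUNEL-positive nuclei from ≥3 fields per slide, 3–5 independent experiments, mean ± SEM.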

Data set [5] has as its system INS1. In words: (§2) Protection against IL1beta/IFNgamma-induced cell death in […] cells assessed as reduction in cell death at 1 uM preincubated for 1 hr followed by IL1beta/IFNgamma addition and measured after 16 hrs by TUNEL assay relative to control. The following applies: Rattus norvegicus, time 17.0 hrs. The class given is functional. In short, it runs like this: (§3)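 INS-1 insulinoma cells grown in RPMI (10% fetal calf serum, 2 mM glutamine, 10 mM HEPES, 1 mM pyruvate) at 37 °C, 5% CO2 to ~70% confluency. Pretreated 1 h with the hydroxy fatty acid in DMSO (final 0.10%), then IL-1β 20 ng/mL + IFNγ 200 ng/mL for 16 h. Cells were cytospun, PFA-fixed and permeabilised, then TUNEL/DAPI stained. Apoptotic cells counted as % of total, ≥3 fields per slide, 3–5 independent experiments.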

The subject of data set [6] is INS1. The data set is described as follows: (§4) Protection against IL1beta/IFNgamma-induced cell death in […] cells assessed as reduction in cell death at 10 uM preincubated for 1 hr followed by IL1beta/IFNgamma addition and measured after 16 hrs by TUNEL assay relative to control. The data set is classed as functional. As to conditions: Rattus norvegicus, time 17.0 hrs. In short, it runs like this: as §3

In data set [7] the test system is SF-268. The data set is described as follows: Antiproliferative activity against human SF-268 cells assessed as reduction in cell growth at 10 to 100 uM after 72 hrs by MTT assay. The class given is functional, cell-based. The following applies: dose 10-100 µM. In short, it runs like this:
as §1

For data set [8], the system named is Caco-2. In words: Antiproliferative activity against human Caco2 cells assessed as reduction in cell growth at 10 to 100 uM after 72 hrs by MTT assay. The class given is functional, cell-based. As to conditions: dose 10-100 µM. In short, it runs like this: as §1
Data set [9] deals with A549. The data set is described as follows: Antiproliferative activity against human A549 cells assessed as reduction in cell growth at 10 to 100 uM after 72 hrs by MTT assay. The data set is classed as functional, cell-based. As to conditions: dose 10-100 µM. In short, it runs like this:
as §1

Data set [10] deals with A549. The data set is described as follows: Induction of apoptosis in human A549 cells assessed as increase in activated caspase-3 at 50 uM measured after 72 hrs by DAPI and immunostaining based assay. The class given is functional, cell-based. In short, it runs like this: (§5)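 A549 cells (DMEM, 4.5 g/L glucose, 10% heat-inactivated FBS) were grown on poly-L-lysine-coated coverslips and exposed to 50 μM or DMSO vehicle for 72 h. They were fixed in 4% PFA and blocked with 5% FBS/0.1% Triton X-100. Staining was rabbit anti-phospho-histone H3 or anti-cleaved caspase-3 overnight at 4 °C, then Alexa488 secondary and DAPI. Read-out was % positive nuclei over DAPI, n = 8 fields.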

Data set [11] deals with A549. In words: Cell cycle arrest in human A549 cells assessed as reduction in histone H3 phosphorylation at 50 uM measured after 72 hrs by DAPI and immunostaining based assay. The class given is functional. In short, it runs like this: as §5
Data set [12] can be described thus: as §2. The class given is functional. More on the design: scale not given: the % may be the effect or the level left. As to conditions: time 17 hrs. In short, it runs like this:
as §3

Data set [13] is described as follows: as §4. As to conditions: time 17 hrs. On the set-up: scale not given: the % may be the effect or the level left. The class given is functional. In short, it runs like this:
as §3

Data set [14] concerns the target Signal transducer and activator of transcription 3 (Homo sapiens) (UniProt P40763). The data set is described as follows: Down regulation of STAT3 phosphorylation in human A549 cells at 50 uM by Western blot analysis. The class given is cell-based. In short, it runs like this: (§6)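 Treated and untreated A549 cells were lysed in RIPA and spun at 17,000g for 15 min at 4 °C. 35 μg protein was run on SDS-PAGE and transferred to nitrocellulose, then blocked with 5% BSA in TBS-0.1% Tween 20. Probes were anti-phospho-STAT3 (1:1000), anti-STAT3 (1:1000) and anti-β-actin (1:20,000) overnight at 4 °C, then secondary for 1.30 h. Relative protein expression was quantified.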
In general terms: Immunoblotting shows a protein as a band on a membrane.

In data set [15] the test system is A549. In words: Reduction in total STAT3 expression in human A549 cells at 50 uM by Western blot analysis. The class given is functional, cell-based. In short, it runs like this:
as §6

The subject of data set [16] is A549. The data set is described as follows: Reduction in STAT3 mRNA level in human A549 cells at 50 uM by RT-qPCR analysis. The class given is functional, cell-based. In short, it runs like this: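 STAT3 mRNA in DMSO- versus compound-treated A549 cells was measured by quantitative real-time RT-PCR, normalised to β-actin mRNA.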
(In general: Quantitative PCR measures a nucleic acid by following its amplification.)

The term IC50 denotes the concentration at which inhibition is half-maximal.

Sequence of Signal transducer and activator of transcription 3 (Homo sapiens) (P40763 whole entry): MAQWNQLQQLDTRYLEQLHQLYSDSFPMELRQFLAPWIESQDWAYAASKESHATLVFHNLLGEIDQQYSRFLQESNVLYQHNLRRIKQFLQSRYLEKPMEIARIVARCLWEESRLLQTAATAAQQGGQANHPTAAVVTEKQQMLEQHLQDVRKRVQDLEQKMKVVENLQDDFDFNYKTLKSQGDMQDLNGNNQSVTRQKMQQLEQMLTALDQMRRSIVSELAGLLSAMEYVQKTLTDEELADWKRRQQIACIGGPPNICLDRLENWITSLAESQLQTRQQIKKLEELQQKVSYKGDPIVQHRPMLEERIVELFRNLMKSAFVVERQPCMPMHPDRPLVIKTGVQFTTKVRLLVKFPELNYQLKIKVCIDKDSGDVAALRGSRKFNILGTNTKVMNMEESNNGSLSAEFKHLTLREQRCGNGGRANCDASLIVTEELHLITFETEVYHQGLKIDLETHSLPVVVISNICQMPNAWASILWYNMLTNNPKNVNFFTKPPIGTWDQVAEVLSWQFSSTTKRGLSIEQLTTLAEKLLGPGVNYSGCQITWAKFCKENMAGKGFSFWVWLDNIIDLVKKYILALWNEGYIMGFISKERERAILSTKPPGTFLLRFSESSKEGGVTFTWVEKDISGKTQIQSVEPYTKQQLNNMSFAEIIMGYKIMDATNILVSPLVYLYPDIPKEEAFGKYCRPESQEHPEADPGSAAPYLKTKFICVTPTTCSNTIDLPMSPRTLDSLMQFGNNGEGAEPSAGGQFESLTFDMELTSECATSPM

`CCCCCCCCCCC[C@H](O)CCCCCC(=O)O`: the outcome in the data set with U-87 MG, in the data set with INS1 [5] and in the data set with INS1 [6] was inactive. Moreover, the IC50 with SF-268 [1] is 47 µM; in the data set with Caco-2 [2], 50 µM; in the data set on A549 [3], 50 µM. In data set [4], the Activity result is on record as “Non-Toxic”.

Take `CCCCCCCCCCCCCCCC(=O)OC(CCCCCCCCCCC)CCCCCC(=O)O` (centres undefined): the result in the data set with SF-268 [7], with Caco-2 [8], in the data set with A549 [9] and with INS1 [6] was inactive.

As for `CCCCCCCCC[C@@H](O)CCCCCC(=O)O`, the result in the data set with U-87 MG was inactive. Besides, the IC50 in the data set on Caco-2 [2] turned out to be 42 µM; in the data set on A549 [3], 49 µM.

For `CCCCCCCCC[C@H](O)CCCCCC(=O)O`, the result in the data set on U-87 MG was inactive. Besides, the IC50 with Caco-2 [2] was determined as 50 µM; in the data set on A549 [3] it was 55 µM.

As to `CCCCCCCCC[C@@H](O)CCCCCCCC(=O)O`, the Activity entry is “Non-Toxic” in [4], 40% in data set [12] and 73% in data set [13]. Further, the outcome with A549 [10] was inactive. For the same compound, in the data set on A549 [11], the result was Active.

Take `CCCCCCCCC[C@H](O)CCCCCCCC(=O)O`: the figures for the Activity result in data set [4], in data set [12] and in data set [13] were “Non-Toxic”, 40% and 68%, respectively.

Turning to `CCCCCCCCCCCCCCCC(=O)OC(CCCCCCCCC)CCCCCCCC(=O)O` (centres undefined), the result in the data set with SF-268 [7], with Caco-2 [8] and with A549 [9] was inactive.

As to `CCCCCCCCCCCCCCCC(=O)O`, the result in the data set on SF-268 [7], with Caco-2 [8] and in the data set with A549 [9] was inactive.

As for `CCCCCCCC/C=C\CCCCCCCC(=O)OC(CCCCCCCCC)CCCCCCCC(=O)O` (centres undefined), the result in the data set on SF-268 [7], in the data set with Caco-2 [8] and with A549 [9] was inactive.

Take `CCCCCCCCCCCCCCCCCC(=O)O`: the result in the data set with SF-268 [7], with Caco-2 [8] and with A549 [9] was inactive.

As to `CCCCCCCCCCC[C@@H](O)CCCCCC(=O)O`, the result in the data set with U-87 MG, in the data set with A549 [10] and with INS1 [5] was inactive. Moreover, the 50% inhibitory concentration (IC50) in the data set with SF-268 [1] was found to be 27 µM; in the data set on Caco-2 [2], 37 µM; with A549 [3], 38 µM. The Activity entry in data set [4] is “Non-Toxic”; in data set [13], 95%. The result (in data set [14]; with A549 [15]; with A549 [16]; in the data set with A549 [11]) was Active.
